One series has as its system K562/ADR. Briefly: Cell proliferation assay, multidrug-resistant K562/ADR. Format: cell-based. In outline: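 K562/ADR cells were derived from parental K562 by stepwise increases in ADR concentration. Proliferation was measured by the SRB (adherent) or MTT (suspension) method: 4000−6000 cells/well seeded overnight at 37 °C, 5% CO2, graded test compound in triplicate wells. IC50 was obtained by nonlinear regression. The resistance factor compares K562/ADR with parental K562. Results are means ± SD (n ≥ 2).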

Another series concerns PC-3 cells. Briefly: Cell cycle analysis by flow cytometry. Format: cell-based, human. The following applies: PC-3, 24 h treatment. In outline:
(§1)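 Cells were seeded in 12-well plates overnight, then exposed to test compound for 24 h. Cells were trypsinized, washed in cold PBS and fixed overnight in 70% ethanol at −20 °C. After two PBS washes they were stained 30 min at 37 °C with 50 μg/mL propidium iodide plus 20 μg/mL RNase A. About 10,000 cells were acquired by flow cytometry. Results are means ± SD; two-tailed unpaired t test.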

In a further series the test system is A-431. The experiment in a line: Cell proliferation assay. Particulars: read-out: IC50 A-431; squamous cell carcinoma; mean ± SD (n ≥ 2). Format: cell-based. The essentials:
(§2)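 Mycoplasma-negative, STR-authenticated cells were seeded at 4000−6000/well and kept overnight at 37 °C, 5% CO2. Graded test compound concentrations or solvent control were added to triplicate wells. Adherent lines were read by SRB (OD 510 nm) and suspension lines by MTT (OD 570 nm). IC50 was obtained by nonlinear regression. Results are means ± SD (n ≥ 2).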

The next series concerns H1975. The experiment in a line: Cell proliferation assay. Format: cell-based. Particulars: read-out: IC50 H1975; lung carcinoma; mean ± SD (n ≥ 2). The essentials: as §2
A further series relates to MDA-MB-231. The experiment in a line: Cell proliferation assay. Format: cell-based, human. Particulars: read-out: IC50 MDA-MB-231; breast carcinoma; mean ± SD (n ≥ 2). In outline: as §2
Another series has as its system PC-3. Briefly: Cell proliferation assay. Particulars: read-out: IC50 PC-3; prostate carcinoma; mean ± SD (n ≥ 2). It is filed as cell-based, human. The essentials: as §2
The subject of a further series is NCI-H460. Briefly: Cell proliferation assay. It is filed as cell-based. The following applies: read-out: IC50 NCI-H460; lung carcinoma; mean ± SD (n ≥ 2). In outline: as §2
A further series relates to K562. The experiment in a line: Cell proliferation assay. The following applies: read-out: IC50 K562, mean ± SD (n ≥ 2). Format: cell-based. In outline:
as §2

For another series, the system named is NUGC-3. The experiment in a line: Cell proliferation assay. It is filed as cell-based. Particulars: read-out: IC50 NUGC-3; gastric carcinoma; mean ± SD (n ≥ 2). The essentials:
as §2

Another series concerns KATO III. Briefly: Cell proliferation assay. Format: cell-based. The following applies: read-out: IC50 KATO III; gastric carcinoma; mean ± SD (n ≥ 2). In outline: as §2
A short description of series [1]: Boron biodistribution of compound 1d by ICP-mass. Format: in vivo, mice. The following applies: 3 h postinjection. The essentials: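 Mice bearing subcutaneous tumours got a single intraperitoneal injection of 2 mg test compound in saline/DMSO and were sacrificed at 3 h. Blood was taken by cardiac puncture, and major organs and tumour were harvested and weighed. Tissue was digested 2 days at room temperature in 1 mL 1:1 concentrated H2SO4/HNO3, diluted 100-fold in water and filtered (0.22 μm). Boron was measured by ICP-OES and ICP-MS as μg/g tissue.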

The subject of another series is MDA-MB-231 cells. Briefly: Cell cycle analysis by flow cytometry. Format: cell-based, human. The following applies: MDA-MB-231, 24 h treatment. The essentials: as §1
Series [2] deals with cyclin A2, cyclin B1, and cyclin D1. Briefly: Western blot of cell cycle-related proteins. Particulars: MDA-MB-231 and PC-3 cells, 24 h, dose-dependent. Format: cell-based, human. In outline:
(§3)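 MDA-MB-231 and PC-3 cells were seeded in 12-well plates overnight, then exposed to a concentration gradient of test compound. Cells were lysed in SDS sample buffer, and equal protein amounts were run on SDS-PAGE and transferred to PVDF. Membranes were probed with primary antibodies, then HRP-conjugated secondary antibodies, and detected by ECL chemiluminescence.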

The subject of the next series is MDR1. Briefly: Western blot of MDR1 in K562/ADR. The following applies: 48 h, concentration-dependent. It is filed as cell-based. The essentials: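 K562 and K562/ADR cells were seeded in 12-well plates overnight and treated with a concentration gradient of test compound for 48 h. Lysates in SDS sample buffer (equal protein) were separated by SDS-PAGE and transferred to PVDF. MDR1 was probed with primary and HRP-conjugated secondary antibodies and detected by ECL.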

The subject of the next series is DOHH2. Briefly: Cell proliferation assay. It is filed as cell-based. The following applies: read-out: IC50 DOHH2; diffuse large B cell lymphoma; mean ± SD (n ≥ 2). The essentials: as §2
For the next series, the system named is HCT116. Briefly: Cell proliferation assay. It is filed as cell-based. The following applies: read-out: IC50 HCT116; colorectal carcinoma; mean ± SD (n ≥ 2). The essentials:
as §2

The subject of the next series is MV-4-11. Briefly: Cell proliferation assay. It is filed as cell-based. Particulars: read-out: IC50 MV-4-11; acute myeloid leukemia; mean ± SD (n ≥ 2). The essentials: as §2
The next series relates to SUDHL-4. Briefly: Cell proliferation assay. Format: cell-based. Particulars: read-out: IC50 SUDHL-4; diffuse large B cell lymphoma; mean ± SD (n ≥ 2). The essentials: as §2
The test system of series [3] is P-AKT, P-STAT3, P-STAT5, P-P38. Briefly: Western blot of JAK/STAT5, PI3K/AKT and p38 MAPK pathways. The following applies: MDA-MB-231 and PC-3 cells, 24 h, concentration-dependent. Format: cell-based, human. In outline: as §3
A further series relates to HPAF-II. The experiment in a line: Cell proliferation assay. It is filed as cell-based. The following applies: read-out: IC50 HPAF-II; pancreatic carcinoma; mean ± SD (n ≥ 2). In outline:
as §2

For series [4] the following is noted: 1 h postinjection; cited from earlier work.

Like-named read-outs stand apart in the source and are kept apart here.

“3-(1,2-Dicarba-closo-dodecarboranyl)-7-hydroxy-4H-chromen-4-one [Compound 1d]”: in the series on K562/ADR (K562/ADR versus K562), the “RF (resistance factor)” value is on record as 0.93. The IC50 in the series with K562/ADR (read-out: IC50 K562/ADR, multidrug-resistant subline, mean ± SD (n ≥ 2)) came to 4.91 ± 0.094 µM; with A-431 it was 4.09 ± 0.46 µM; with H1975, 5.27 ± 0.63 µM; with MDA-MB-231, 5.59 ± 1.82 µM; with PC-3, 5.24 ± 1.9 µM; in the series with NCI-H460, 4.24 ± 0.9 µM. Besides, the IC50 in the series on K562 (chronic myeloid leukemia) stood at 5.29 ± 0.86 µM; in the series on K562 (parental cell line), 5.29 ± 0.861 µM; with NUGC-3 it was 3.36 ± 0.02 µM; in the series with KATO III, 4.38 ± 0.04 µM; in the series on DOHH2, 2.78 ± 0.26 µM; in the series with HCT116, 3.42 ± 0.22 µM. Also, the values for the IC50 in the series with MV-4-11, in the series on SUDHL-4 and with HPAF-II were 4.25 ± 0.34 µM, 5.4 ± 0.48 µM and 3.56 ± 0.38 µM, respectively. Moreover, the “effect on cell cycle distribution” value with PC-3 cells and in the series on MDA-MB-231 cells was “caused G0/G1 cell cycle arrest” each time. Also, the “brain/blood uptake ratio (boron)” value in [1] turned out to be 0.45. In addition, in [1] (2 mg intraperitoneal, mice), the “boron content in blood” value was 2.28 ± 0.99 µg/g. In addition, the “boron content in brain” value in series [1] (2 mg intraperitoneal, mice) amounted to 1.03 ± 0.43 µg/g. Further, the “boron content in liver” value in series [1] (2 mg intraperitoneal, mice) amounted to 56.37 ± 4.71 µg/g. Moreover, in [1] (2 mg intraperitoneal, mice), the “boron content in pancreas” value worked out at 40.74 ± 4.67 µg/g. The “boron content in tumor” value in [1] (2 mg intraperitoneal, mice) is 2.18 ± 1.18 µg/g. In addition, the “expression of cyclin A2, cyclin B1, and cyclin D1” value in [2] is listed as “downregulated”. Moreover, the “expression of MDR1” value in the series on MDR1 is reported as “significantly inhibited”. The P-P38 expression result in series [3] was “upregulating”. Further, the “expression of P-AKT, P-STAT3, and P-STAT5” value in [3] is “reduced”.
As to `O=C([O-])CN(CCN(CC(=O)[O-])Cc1cc(CCC(=O)NCCCCCC(=O)NCCCC[C@H](NC(=O)N[C@@H](CCC(=O)O)C(=O)O)C(=O)O)ccc1[O-])Cc1cc(CCC(=O)O)ccc1[O-].[68Ga+3].[OH3+]` [^68Ga-PSMA11], the brain uptake in series [4] is reported as 0.013 ± 0.004 % ID/g.

Source of the values: publication PMC12079591 (ACS Omega, 2025).
